Several values for one entry are separate records, joined by “and”; a condition that tells them apart may be missing. Identical values can stand only once.
Key:
E. coli ATCC 25922 = assay: Broth microdilution MIC/MBC, E. coli; format: cell-based, Escherichia coli; conditions: for MIC E. coli ATCC 25922: value before the parentheses, two values = two repeats; for MBC E. coli ATCC 25922: value in parentheses
Method in brief: (§1)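 CLSI broth microdilution in cation-adjusted Mueller–Hinton broth. Log-phase cultures were diluted to 7.5 × 10^5 CFU/mL, then mixed 1:1 with 2-fold serial dilutions of gold complexes from DMSO or water stocks, in triplicate, and held 37 °C, 18 h, static. MIC: lowest concentration giving >90% inhibition by OD600 against medium-only and bacteria-only wells. […] E. coli ATCC 25922 quality control was checked each run with ciprofloxacin and […].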

S. aureus JE2 (USA300) = assay: Broth microdilution MIC/MBC, S. aureus; format: cell-based, Staphylococcus aureus; conditions: for MIC S. aureus JE2 (USA300): value before the parentheses, two values = two repeats; for MBC S. aureus JE2 (USA300): value in parentheses
Method in brief: as §1

E. cloacae NCTC 13405 = assay: Broth microdilution MIC/MBC, E. cloacae; format: cell-based, Enterobacter cloacae; conditions: for MIC E. cloacae NCTC 13405: value before the parentheses, two values = two repeats; for MBC E. cloacae NCTC 13405: value in parentheses
Method in brief: as §1

A. baumannii NCTC 13420 = assay: Broth microdilution MIC/MBC, A. baumannii; format: cell-based, Acinetobacter baumannii; conditions: for MIC A. baumannii NCTC 13420: value before the parentheses, two values = two repeats; for MBC A. baumannii NCTC 13420: value in parentheses
[1] = tested on: K. pneumoniae ATCC 700603; assay: Broth microdilution MIC/MBC, K. pneumoniae; format: cell-based, Klebsiella pneumoniae; conditions: for MIC K. pneumoniae ATCC 700603: value before the parentheses, two values = two repeats; for MBC K. pneumoniae ATCC 700603: value in parentheses
Method in brief: as §1

E. faecium ATCC 700221 = assay: Broth microdilution MIC/MBC, E. faecium; format: cell-based, Enterococcus faecium; conditions: for MIC E. faecium ATCC 700221: value before the parentheses, two values = two repeats; for MBC E. faecium ATCC 700221: value in parentheses
Method in brief: as §1

P. aeruginosa NCTC 13437 = assay: Broth microdilution MIC/MBC, P. aeruginosa; format: cell-based, Pseudomonas aeruginosa; conditions: for MIC P. aeruginosa NCTC 13437: value before the parentheses, two values = two repeats; for MBC P. aeruginosa NCTC 13437: value in parentheses
Method in brief: as §1

Log P determination = conditions: n-octanol/water, Au by FAAS

Row | SMILES | MIC E. coli ATCC 25922 (E. coli ATCC 25922) | MBC E. coli ATCC 25922 (E. coli ATCC 25922) | MIC S. aureus JE2 (USA300) (S. aureus JE2 (USA300)) | MBC S. aureus JE2 (USA300) (S. aureus JE2 (USA300)) | MIC E. cloacae NCTC 13405 (E. cloacae NCTC 13405) | MBC E. cloacae NCTC 13405 (E. cloacae NCTC 13405) | fold enhancement of activity over auranofin, E. cloacae (E. cloacae NCTC 13405; vs auranofin) | MIC A. baumannii NCTC 13420 (A. baumannii NCTC 13420) | MBC A. baumannii NCTC 13420 (A. baumannii NCTC 13420) | MIC K. pneumoniae ATCC 700603 [1] | MBC K. pneumoniae ATCC 700603 [1] | MIC E. faecium ATCC 700221 (E. faecium ATCC 700221) | MBC E. faecium ATCC 700221 (E. faecium ATCC 700221) | MIC P. aeruginosa NCTC 13437 (P. aeruginosa NCTC 13437) | MBC P. aeruginosa NCTC 13437 (P. aeruginosa NCTC 13437) | log P (Log P determination) | MIC S. aureus (S. aureus JE2 (USA300))
1 | CC[PH](CC)(CC)[Au][S]C1OC(CO)C(O)C(O)C1O [Compound 10, (1-Thio-β-D-galatopyranosato)(triethylphosphine) Gold(I)] | 16 µM | 16 µM | 0.02 µM | 0.1 µM | 63 µM | 63 µM | 3 | 31 µM | 31 µM | 251 µM | 251 µM | 0.1 µM and 0.2 µM | 0.5 µM | 251 µM | 251 µM | −0.73 | 
2 | C[PH](C)(C)[Au][S]C1OC(CO)C(O)C(O)C1O [Compound 38, (1-Thioβ-D-galatopyranosato)(trimethylphosphine) Gold(I)] | 9 µM | 9 µM | 0.3 µM | 0.3 µM | 4.5 µM and 4 µM | 4.5 µM and 4 µM |  | 17 µM and 9 µM | 17 µM | 34 µM | 34 µM | 0.3 µM and 0.5 µM | 0.5 µM | >547 µM |  | −1.88 | 
3 | C[PH](C)(C)[Au][S]C1OC(CO)C(O)C(O)C1O [Compound 37, (1-Thio-β-D-glucopyranosato)(trimethylphosphine) Gold(I)] | 9 µM | 9 µM | 0.3 µM and 0.5 µM | 1 µM |  | 17 µM |  |  | 17 µM | 34 µM | 34 µM | 0.3 µM and 0.5 µM | 0.5 µM | >547 µM |  | −1.63 | 
4 | CCCC[PH](CCCC)(CCCC)[Au][Cl] [Compound 26, (Tri-n-butylphosphine)gold Chloride] | >589 µM |  | 2 µM | 4 µM | >589 µM |  |  | 74 µM and 147 µM | 147 µM | 147 µM | 147 µM | 5 µM | 5 µM | 74 µM | 74 µM | >3.99 | 
5 | FC(F)(F)c1ccc(P(c2ccc(C(F)(F)F)cc2)c2ccc(C(F)(F)F)cc2)cc1.[Cl][Au] [Compound 30, (Tris(4-trifluoromethylphenyl)phosphine)gold Chloride] | >366 µM |  |  | 11 µM | >366 µM |  |  | >366 µM |  | >366 µM |  | >366 µM |  | >366 µM |  | >3.94 | 
6 | CC(=O)OCC1O[C@@H]([S][Au-][P+](c2ccc(F)cc2)(c2ccc(F)cc2)c2ccc(F)cc2)C(OC(C)=O)[C@@H](OC(C)=O)[C@@H]1OC(C)=O (stereo partly drawn) [Compound 35, (2,3,4,6-Tetra-O-acety/-1-thio-β-D-glucopyranosato)(tris(4-fluorophenyl)phosphine) Gold(I)] | >292 µM |  | 1 µM | 2 µM | >292 µM |  |  | >292 µM |  | >292 µM |  |  | 5 µM | >292 µM |  | >3.04 | 
7 | CC[PH](CC)(CC)[Au][S]c1ccccc1 [Compound 15, (Benzenethiolato)(triethylphosphine) Gold(I)] | 151 µM | 151 µM | 0.02 µM | 0.6 µM | 75 µM | 603 µM |  |  | > 603 µM | >603 µM |  | 0.6 µM | 1 µM | 302 µM | 302 µM | 2.20 | 
8 | CC[P+](CC)(CC)[Au-][S]CC(=O)OC [Compound 22, (Methyl Mercaptoacetatato)(triethylphosphine) Gold(I)] | 76 µM | 76 µM |  | 0.02 µM | 38 µM | 152 µM |  | 19 µM | 76 µM | 76 µM | 76 µM |  | 0.6 µM | 305 µM | 305 µM | 1.75 | in the nanomolar range
9 | CC(=O)OCC1O[C@@H]([S][Au-][P+](c2ccc(C(F)(F)F)cc2)(c2ccc(C(F)(F)F)cc2)c2ccc(C(F)(F)F)cc2)C(OC(C)=O)[C@@H](OC(C)=O)[C@@H]1OC(C)=O (stereo partly drawn) [Compound 36, (2,3,4,6-Tetra-O-acetyl-1-thio-β-D-glucopyranosato)(tris(4-(trifluoromethyl)phenylphosphine)) Gold(I)] | >249 µM |  | 4 µM | 8 µM | >249 µM |  |  | >249 µM |  | >249 µM |  | 31 µM | 62 µM | >249 µM |  | >3.55 | 
10 | CC[P+](CC)(CC)[Au-][S]CC(F)(F)F [Compound 23, (2,2,2-Trifluoroethanethiolato)(triethylphosphine) Gold(I)] | 74 µM | 74 µM | 0.009 µM | 0.1 µM | 37 µM | 149 µM |  | 37 µM and 74 µM | 149 µM | 149 µM | 149 µM | 0.6 µM | 1 µM | 149 µM | 149 µM | 2.08 | in the nanomolar range
11 | COc1ccc([P+]([Au-][Cl])(c2ccc(OC)cc2)c2ccc(OC)cc2)cc1 [Compound 28, (Tris(4-methoxyphenyl)phosphine)gold Chloride] | >438 µM |  | 2 µM | 3 µM | >438 µM |  |  | >438 µM |  | >438 µM |  | 3 µM | 3 µM | >438 µM |  | >4.09 | 
